# Active and inactive are the calls of the source.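 The calls were made as follows, unless noted: active = visually confirmed hit in the image check and inhibition above 20%; inconclusive = visually confirmed hit but inhibition not above 20%; inactive = no visual hit in the image check.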
# Columns and labels:
# [1] = inhibitors of TNFa-induced NFkB p65 translocation, primary screen, imaging, HUVEC, MLSMR starter and 10KST1 sets (AID 438;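 active = inhibition above 20% together with a positive visual image hit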;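 also: compound added about 3h40 before a 20 min TNFalpha stimulation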;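 as to inhibition: signal is the nuclear over cytoplasmic p65 intensity ratio per well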); details: HUVEC TNFa-induced p65 nuclear translocation; cell count: measured here: nuclei count (cytotoxicity indicator), at 2.08 µM; inhibition: at 2 µM, stronger effect = higher value, 0% TNFa-plus-vehicle, 100% no-TNFa wells
# [2] = endothelial E-selectin expression blockers – imaging, HUVEC, immunofluorescence, MLSMR starter and 10KST1 sets, primary screen (AID 487); details: HUVEC TNFalpha-induced E-selectin immunofluorescence imaging, at 2 µM; inhibition: stronger effect = higher value; nuclei count: measured here: cell number, toxicity;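 as to inhibition: signal is fraction of cell area covered by stained E-selectin grains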;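 as to nuclei count: 100% = median nuclei count of all wells on the same plate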
# [3] = Primary imaging screen for DUSP6 inhibitors that restore phospho-Erk in transfected HeLa cells, chemical complementation (AID 609;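 active = compounds giving at least 50% inhibition in the cell-based MKP-3 phosphatase rescue imaging test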;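 as to inhibition: phospho-Erk level distribution per well compared with pooled transfected vehicle control wells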); details: HeLa MKP-3 transfected, phospho-Erk imaging KS statistic, at 10 µM, cells stimulated with TPA for 15 min
# [4] = target: Dual specificity protein phosphatase 6 (Homo sapiens) (UniProt Q16828); assay: as above; details: HeLa MKP-3 transfected, phospho-Erk imaging KS statistic; at 10 µM; stronger effect = higher value; cells stimulated with TPA for 15 min
# [5] = target: Voltage-gated potassium channel subunit beta-2 (Rattus norvegicus) (UniProt P62483); assay: inhibitors of rat Kvbeta2 reductase activity – biochemical, NADPH fluorescence, primary screen (AID 622;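 active = fluorescence slope higher than the sample average by over 3 SD, cut at about -0.22 in these data, passing the limit was not always enough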;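 also: slope of raw intensity against log time taken from 70 to 1610 s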); details: recombinant KvBeta, 4-cyanobenzaldehyde reduction, at 10 µM, stronger effect = higher value
# [6] = target: Voltage-gated potassium channel subunit beta-2 (Rattus norvegicus) (UniProt P62483); assay: enhancers of rat Kvbeta2 NADPH turnover – biochemical, NADPH fluorescence, primary screen (AID 623;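 active = NADPH fluorescence slope more negative than the mean of all samples by about 3 SD, 99.7% confidence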;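 also: fluorescence intensity change per second fitted from 20 to 320 s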); details: Recombinant KvBeta, NADPH fluorescence decrease slope, 10 min; at 10 µM; stronger effect = lower value
# [7] = target: Muscarinic acetylcholine receptor M4 (Homo sapiens) (UniProt P08173); assay: M4-linked GIRK flux change, two-sided – cell-based, HEK293 M4/GIRK, thallium flux, BTC-AM, M4 allosteric agonist project, primary screen (AID 625;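 active = fluorescence slope after compound addition differing from the mean of all tested samples at 99.7% confidence, mostly higher but some lower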;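 also: thallium influx through GIRK channels coupled to M4 in HEK293 cells with BTC-AM dye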); details: at 10 µM, actives lie on both sides
# Method in brief: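 Material: HEK293 cells with M4 receptor and GIRK channels; Times: cells overnight at 37 °C, BTC-AM loading 1 h, reads 2 min total; Technique: kinetic BTC-AM fluorescence sampled at 1 Hz, 10 s pre-addition baseline; Read-out basis: slope over 15–24 s of trace normalized to starting intensity; Controls: carbachol positive, DMSO negative.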
# [8] = inhibitors of larval lipid processing in zebrafish, primary screen, whole organism, PED6 fluorescence, gall bladder and intestine (AID 686;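 active = a full or partial loss of lipid-probe fluorescence in the fish gall bladder, intestine or both, judged by eye; inactive = no fluorescence loss, or compound toxic to the fish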;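 also: larvae 5 to 7 days old with five fish per well; signal comes from phospholipase A2 cleavage of quenched PED6 carried via bile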); details: Zebrafish larvae PED6 lipid processing, fluorescence scoring; screened at 20 µM (by protocol)
# Method in brief: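 Incubation: overnight exposure of larvae to compound plus PED6 / Test system: live zebrafish larvae aged 5-7 days, whole organism / Amount: 5 larvae per well / Read-out basis: visual per-well fluorescence inhibition score / Signal: visual fluorescence microscopy scoring of gall bladder, gut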
# [9] = loss of swimming-algae plug formation – whole organism, Chlamydomonas reinhardtii, WT vs cilia-less mutant, absorbance, 96-well, primary screen (AID 463189;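 active = inhibition at or above 50% relative to wild type and mutant plate controls; inactive = inhibition below 50%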;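 also: 0% = wild type cc124 cells in DMSO and 100% = ciliumless bld1 mutant cells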); details: Chlamydomonas reinhardtii gravitaxis, OD600 absorbance, 2 days; at 10 µM; stronger effect = higher value
# [10] = measured here: cell density z-score
# [11] = measured here: nuclear c-Myc green intensity z-score
# [12] = measured here: nuclear pErk red intensity z-score, stronger effect = higher value
# Sequence of Dual specificity protein phosphatase 6 (Homo sapiens) (Q16828 whole entry, looked up): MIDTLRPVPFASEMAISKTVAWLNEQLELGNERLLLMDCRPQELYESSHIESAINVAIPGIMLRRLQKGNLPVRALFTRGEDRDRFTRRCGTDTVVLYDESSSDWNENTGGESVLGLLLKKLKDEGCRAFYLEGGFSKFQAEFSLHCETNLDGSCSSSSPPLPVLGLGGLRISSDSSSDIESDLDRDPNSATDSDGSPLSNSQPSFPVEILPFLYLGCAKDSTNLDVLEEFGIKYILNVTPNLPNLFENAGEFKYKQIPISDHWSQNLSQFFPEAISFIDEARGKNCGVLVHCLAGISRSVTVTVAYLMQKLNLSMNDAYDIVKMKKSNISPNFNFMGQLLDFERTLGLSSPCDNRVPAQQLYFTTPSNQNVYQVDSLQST
# Sequence of Voltage-gated potassium channel subunit beta-2 (Rattus norvegicus) (P62483 whole entry, looked up): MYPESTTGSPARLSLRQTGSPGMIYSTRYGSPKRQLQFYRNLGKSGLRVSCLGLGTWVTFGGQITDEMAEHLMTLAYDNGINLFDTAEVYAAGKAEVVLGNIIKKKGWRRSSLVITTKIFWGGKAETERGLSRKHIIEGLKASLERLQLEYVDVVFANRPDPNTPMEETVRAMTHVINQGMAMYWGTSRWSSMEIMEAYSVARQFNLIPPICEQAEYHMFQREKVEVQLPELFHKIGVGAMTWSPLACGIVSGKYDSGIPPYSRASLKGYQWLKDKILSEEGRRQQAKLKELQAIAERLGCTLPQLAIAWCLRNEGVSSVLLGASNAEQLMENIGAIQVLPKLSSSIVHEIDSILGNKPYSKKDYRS
# Sequence of Muscarinic acetylcholine receptor M4 (Homo sapiens) (P08173 whole entry, looked up): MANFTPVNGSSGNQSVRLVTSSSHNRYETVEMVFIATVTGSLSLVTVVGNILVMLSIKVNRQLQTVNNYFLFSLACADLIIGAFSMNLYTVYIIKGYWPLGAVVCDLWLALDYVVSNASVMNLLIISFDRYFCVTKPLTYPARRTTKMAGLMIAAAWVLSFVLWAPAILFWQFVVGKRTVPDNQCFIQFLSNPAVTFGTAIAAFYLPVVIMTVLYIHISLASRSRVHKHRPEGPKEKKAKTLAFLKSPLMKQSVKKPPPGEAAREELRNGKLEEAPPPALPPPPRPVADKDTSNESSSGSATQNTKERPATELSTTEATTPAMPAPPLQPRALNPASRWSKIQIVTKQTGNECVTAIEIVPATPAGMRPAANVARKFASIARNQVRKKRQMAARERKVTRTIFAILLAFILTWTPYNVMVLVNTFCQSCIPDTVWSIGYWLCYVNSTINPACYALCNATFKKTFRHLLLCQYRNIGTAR
SMILES,cell count [1],inhibition [1],inhibition [2],nuclei count [2] [%],"z-score [3, 10]","z-score [3, 11]","z-score [3, 12]",inhibition [4],fluorescence slope [5],NADPH fluorescence slope [6],fluorescence slope [7],outcome [8],inhibition [9]
COc1ccc(/C(O)=C2/C(=O)C(=O)N(CCCN(C)C)C2c2ccccc2)cc1Cl (stereo unspecified),690,-2% (inactive),-71.3% (inactive),159,0.886,-1.15,1.23,4.25% (inactive),-0.452 (inactive),-6.6e-05 (inactive),0.00499 (inactive),inactive,20.4% (inactive)
CC(C)OCCCNc1ncnc2c1cnn2-c1ccccc1,571,-10.1% (inactive),45.3% (inactive),117,0.477,1.09,-0.0471,15.4% (inactive),-0.377 (inactive),-5.1e-05 (inactive),0.00537 (inactive),inactive,18.2% (inactive)
COc1ccc(C2Nc3ccccc3C(=O)N2Cc2ccco2)cc1CN1C(=O)c2ccccc2C1=O (stereo unspecified),691,-6.9% (inactive),20.3% (inactive),132,0.751,-1.72,0.41,9.07% (inactive),-0.461 (inactive),-4.4e-05 (inactive),0.00497 (inactive),inactive,8.71% (inactive)
Nc1ccc2oc(-c3cc(Br)ccc3Cl)nc2c1,569,3.7% (inactive),-26.9% (inactive),171,0.555,-1.29,0.312,9.91% (inactive),-0.00932 (inactive),8.2e-06 (inactive),0.00586 (inactive),inactive,15.1% (inactive)
COC(=O)COc1ccc(Oc2nc(SC)nc(N(C)C)n2)nn1,345,-16.3% (inactive),-54.5% (inactive),109,-0.468,-0.441,-0.861,-3.95% (inactive),-0.461 (inactive),-8.1e-05 (inactive),0.00594 (inactive),inactive,-8.33% (inactive)
O=c1[nH]c2cnccc2n1-c1ccccc1,546,1.5% (inactive),-390% (inactive),162,1.25,-0.89,-1.07,9.91% (inactive),-0.404 (inactive),-4.6e-05 (inactive),0.00569 (inactive),inactive,-6.57% (inactive)
CCOC(=O)C1=C(C)N=C2SC(C)C(=O)N2C1c1ccc(C(=O)OC)cc1 (stereo unspecified),701,2.4% (inactive),-69.3% (inactive),146,-0.735,0.0686,1.13,15% (inactive),-0.428 (inactive),-2.7e-05 (inactive),0.00536 (inactive),inactive,-2.25% (inactive)
CCOC(=O)C1CCN(c2ncnc3c2cnn3-c2ccc(Cl)cc2)CC1,621,-13.7% (inactive),-82.8% (inactive),158,1.18,-0.0217,-0.611,27.4% (inactive),-0.442 (inactive),-1.8e-05 (inactive),0.00741 (inactive),inactive,-0.354% (inactive)
CC(=O)NC(=O)Nc1sc(=S)n(C)c1C,329,-4.5% (inactive),-21.6% (inactive),71.6,0.847,-2.04,0.71,9.82% (inactive),-0.515 (inactive),4.8e-06 (inactive),0.00528 (inactive),inactive,30.1% (inactive)
COc1ccc(CC(=O)OCN2C(=O)c3ccccc3C2=O)cc1,518,-10.2% (inactive),-70.2% (inactive),138,0.489,-1.2,-0.603,11.9% (inactive),-0.359 (inactive),-1.7e-05 (inactive),0.00563 (inactive),inactive,20.5% (inactive)
Cc1ccc(-c2nn(C)c(=O)c3ccccc23)cc1CN1CCOCC1,424,-0.6% (inactive),-40.3% (inactive),145,0.246,0.445,-0.955,6.04% (inactive),-0.452 (inactive),-3.3e-05 (inactive),0.00454 (inactive),inactive,-2.85% (inactive)
Cn1c(N)c(C#N)c(C#N)c1-c1ccccc1,625,-10.7% (inactive),-93.2% (inactive),183,-0.336,-0.891,0.762,-2.59% (inactive),-0.339 (inactive),-1.8e-05 (inactive),0.00399 (inactive),inactive,31.5% (inactive)

# Reference: PubChem BioAssay
